Assay outcomes as filed in PubChem.
This is a sample that favours compounds with a hit; in the whole collection about 2.3% have one here.
OXTR potentiate: potentiates the human oxytocin receptor response; P30559; CHO-OTR cells, Fluo-8 calcium fluorescence, potentiator mode; 0% = oxytocin EC15, 100% = EC100; activation, % at 3 µM; 320,000 tested, 0.061% active;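 active means activation above that plate's cutoff, the mean activation of tested compounds plus 3 SD, cut at about 6.6% in these data, passing the limit was not always enough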;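 further: 100% uses oxytocin at 75 nM as the full agonist control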
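Material: CHO-OTR cells, human receptor; compound dosing: single dose, 3.0 µM nominal final compound concentration; schedule: 6 min compound pre-incubation at room temperature, 100 s kinetic read; measured by: kinetic Fluo-8 calcium fluorescence; read-out basis: % activation vs EC15 and EC100 oxytocin; controls: EC15 oxytocin alone as 0%, 75 nM oxytocin as 100%; replicates: singlicate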
OXTR ag: agonists of human oxytocin receptor. P30559. CHO-OTR cells, Fluo-8 calcium fluorescence; normalized: DMSO 0%, oxytocin 100%. activation, % at 3 µM. 320,000 tested, 0.32% active. AID 2435;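 active means activation above the mean of all tested compounds plus 3 SD, cutoff set per screening run, cut at about 20% in these data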;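 further: peak over basal fluorescence ratio from a 100 s FLIPR kinetic read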
V1aR counter: counter-screen for oxytocin receptor agonists: human V1a receptor agonists | P37288 | CHO-V1R cells, Fluo-8 calcium fluorescence, agonist mode; 0% DMSO, 100% 3 nM vasopressin | activation, % at 3 µM | 320,000 tested, 0.25% active | AID 2797;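 active means activation above the mean activation of all tested compounds plus 3 SD, per screening run, cut at about 20% in these data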;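 further: signal is peak over basal fluorescence ratio across a 100 second FLIPR read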
Target sequence (P37288 whole entry, looked up): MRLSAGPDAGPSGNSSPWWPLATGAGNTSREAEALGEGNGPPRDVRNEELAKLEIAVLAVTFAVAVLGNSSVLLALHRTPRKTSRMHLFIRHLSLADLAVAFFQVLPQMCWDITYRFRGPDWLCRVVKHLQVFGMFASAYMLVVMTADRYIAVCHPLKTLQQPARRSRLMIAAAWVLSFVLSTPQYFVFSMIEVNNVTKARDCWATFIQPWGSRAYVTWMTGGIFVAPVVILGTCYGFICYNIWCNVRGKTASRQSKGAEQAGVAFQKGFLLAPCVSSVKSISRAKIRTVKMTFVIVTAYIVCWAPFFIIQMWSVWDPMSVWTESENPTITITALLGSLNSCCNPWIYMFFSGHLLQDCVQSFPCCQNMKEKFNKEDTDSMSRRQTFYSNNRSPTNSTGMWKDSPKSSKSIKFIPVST
TAAR1 antag: antagonists of human TAAR1 | Q96RJ0 | 360,000 tested, 1.5% active | AID 624466 | CHO RD-HGA16 TAAR1, Fluo-8 calcium fluorescence, antagonist | inhibition, % at 3 µM;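 active means inhibition above a per-plate cutoff, the mean inhibition of test compounds on that plate plus 3 SD, cut at about 49% in these data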;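 further: 0% = DMSO plus EC80 beta-PEA response and 100% = DMSO alone without agonist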
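Test system: CHO RD-HGA16 cells bearing hTAAR1 | Reagent: β-PEA, EC80 | Compound dosing: 3 µM, single point | Schedule: Dye loading 75 min at 37 °C, then 30 min room temperature | Signal: Calcium fluorescence with Fluo-8 | Evaluation: Percent inhibition of PEA-evoked calcium signal, max/basal emission ratio | Control set: DMSO-only wells and EC80 β-PEA-stimulated wells | Repeats: Singlicate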
TAAR1 ag: human TAAR1 agonism | Q96RJ0 | CHO RD-HGA16 TAAR1, Fluo-8 calcium fluorescence; vehicle wells 0%, saturating PEA agonist 100% | 360,000 tested, 0.99% active | activation, % at 3 µM;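 active means activation above the mean activation of all test compounds in the run plus 3 SD, cut at about 38% in these data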
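Test system: RD-HGA16 (CHO) cells co-expressing Gα16 and hTAAR1 / Benchmarks: DMSO vehicle as 0%, PEA at EC100 as 100% / Repeats: no replicates (n 1) / Measure: % activation from peak over basal fluorescence ratio, DMSO-to-PEA scaled / Timing: 17-24 h plating, Fluo-8 75 min 37 °C, 30 min RT / Technique: kinetic Fluo-8 calcium fluorescence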
TAAR1 nonsel count: nonselective antagonism, TAAR1 counter-screen; shares compounds with TAAR1 antag; counterscreen cell line, calcium fluorescence, antagonist mode; inhibition, % at 3 µM; 2,400 tested, 77% active; in the data active means inhibition above about 22%;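 further: CHO-Ga16 host cells stimulated with ATP at an EC80 level; 0% = agonist EC80 plus vehicle and 100% = vehicle without agonist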
TAAR1 antag conf: confirmation of human TAAR1 antagonists | shares compounds with TAAR1 antag | TAAR1-expressing cells, fluorescence antagonist read-out | inhibition, % at 3 µM | 2,400 tested, 40% active; in the data active means inhibition above about 49%;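 further: CHO-Ga16 host cells challenged with agonist PEA near its EC80; 0% = agonist at EC80 plus vehicle and 100% = vehicle with no agonist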
Ga16 nonsel ag: nonselective Ga16 agonist in TAAR1 antagonist counter-screen; shares compounds with TAAR1 antag; activation, % at 3 µM; 2,400 tested, 18% active; Ga16-expressing cells, calcium fluorescence, agonist counterscreen; in the data active means activation above about 12%;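 further: 0% = vehicle wells and 100% = saturating stimulus response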
TAAR1 ag counter: activates human TAAR1 in antagonist counter-screen; activation, % at 3 µM; shares compounds with TAAR1 antag; 2,400 tested, 2% active; hTAAR1 cell line, fluorescence activation, agonist mode; in the data active means activation above about 37%;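 further: CHO cells stably expressing TAAR1 with calcium dye readout; 0% = DMSO vehicle and 100% = full agonist response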
Starred values were filed as active, the others as inactive; · = not tested or not shown.

SMILES	OXTR potentiate	OXTR ag	V1aR counter	TAAR1 antag	TAAR1 ag	TAAR1 nonsel count	TAAR1 antag conf	Ga16 nonsel ag	TAAR1 ag counter
COc1ccc(-c2c(C(=O)c3ccccc3)[nH]c(N)c2C(=O)NCCc2c[nH]c3ccccc23)cc1	·	·	·	23	4	·	·	·	·
Cc1ccc(-c2csc(N3CCC[C@@H]3C(=O)NCCn3c(-c4ccncc4)nc4ccccc43)n2)cc1	-12	1	1	62*	25	26*	49*	10	10
COC(=O)C1(CC2CC(c3cccc(Br)c3)=NO2)CCN(C(=O)OC(C)(C)C)CC1 (centres undefined)	-14	-2	3	71*	12	29*	64*	5	7
COc1ccc(-c2cc(C(=O)N(C)Cc3ccc(F)cc3)c3ccccc3n2)cc1OC	-5	0	1	72*	5	26*	48	6	4
CCn1c(CCCOc2ccc(Cl)cc2Cl)nnc1SCC(=O)Nc1cc(F)ccc1C	-6	3	5	23	7	·	·	·	·
CC(C)(C)c1cc(NC(=O)c2ccc(OC3CCCC3)cc2)no1	-11	-1	3	51*	0	25*	31	4	3
COc1cccc(NC(=O)CN(C)C(=O)c2cc(-c3ccccc3)nc3ccccc23)c1	-7	-1	0	70*	12	34*	51*	9	7
CCc1noc(C)c1C(=O)Nc1nc(-c2ccc(NC(C)=O)cc2)cs1	-6	1	5	70*	18	29*	48	22*	31
Cc1ccc(C)c(N2CCN(C(=O)CCS(=O)(=O)c3ccc4c(c3)NC(=O)CO4)CC2)c1	-14	15	17	85*	18	43*	57*	15*	13
CCN(CC)S(=O)(=O)c1ccc(NC(=O)Cc2cccs2)cc1	-8	1	4	-1	9	·	·	·	·
O=C(NC1CCN(C(=O)Nc2ccccc2Cl)CC1)c1ccco1	-1	0	2	-1	-2	·	·	·	·
CCN(CC)CCNC(=O)CNC(=O)c1nn(-c2ccc(OC)c(OC)c2)c(=O)c2ccccc12	-9	1	1	-5	0	·	·	·	·
O=C(NCCCCc1ccccc1)c1cccc(NC(=O)C2CCCCC2)c1	·	·	·	61*	6	30*	36	8	5
Fc1ccc(N/N=C/c2ccncc2)c(F)c1	-2	-2	0	-14	10	·	·	·	·
c1ccc(-c2nc3ccccc3nc2-c2ccc(CN3CCC(c4nc5ccccc5[nH]4)CC3)cc2)cc1	·	·	·	53*	17	34*	45	16*	35
COc1cc2c(cc1OC)CN(C(=S)Nc1ccc(Cl)cc1)CC2	-7	6	7	57*	10	21	53*	12*	2
COc1cc(C(=O)Nc2cccc(-c3nnc(-c4ccco4)o3)c2)ccc1OC(C)=O	-8	-1	1	64*	16	26*	45	7	8
Cc1ccc(C)c(N2CCN(C(=O)C34CC5CC(C3)CC(n3nnc(C)n3)(C5)C4)CC2)c1	-15	-3	-2	59*	7	35*	43	7	5
Cc1c(NC(=O)Nc2ccc(Cl)cc2)c(=O)n(-c2ccccc2)n1C	4	0	1	3	6	·	·	·	·
Cc1ccc(S(=O)(=O)N2CCOCC2)cc1C(=O)Nc1ccc2c(c1)OCCO2	-1	-2	-1	-7	2	·	·	·	·
CC(C)c1ccc(CN(C(=O)c2ccco2)C2CCS(=O)(=O)C2)cc1 (centres undefined)	-5	1	1	6	-2	·	·	·	·
CC(C)CNC(=O)c1cccc(NC(=O)c2ccccc2-c2ccccc2C(=O)O)c1	-3	1	2	-11	1	·	·	·	·
N#CCCN1CCN(C2=NC(=O)/C(=C\c3cccs3)S2)CC1	-1	-1	-1	5	6	·	·	·	·
O=C(CSc1ccc(Cl)cc1)Nc1ccc(N2CCN(C(=O)c3ccco3)CC2)cc1	-12	8	8	52*	19	35*	37	13*	14
Cc1cc(C)c(S(=O)(=O)N2CCN(C(=O)c3c(C)nn(-c4ccccc4)c3Cl)CC2)c(C)c1	·	·	·	68*	13	35*	46	8	5
SMILES	OXTR potentiate	OXTR ag	V1aR counter	TAAR1 antag	TAAR1 ag	TAAR1 nonsel count	TAAR1 antag conf	Ga16 nonsel ag	TAAR1 ag counter
O=C(Nc1ccc(-c2csc(Nc3ccccc3)n2)cc1)c1ccccc1	-7	0	0	74*	6	26*	53*	5	6
COc1ccc(C)c2sc(NC(=O)CCS(=O)(=O)c3ccccc3)nc12	-8	7	5	18	10	·	·	·	·
CCNC(=O)COC(=O)CCNC(=O)c1ccc(Cl)cc1	-7	-1	0	10	0	·	·	·	·
COc1ccc(CNC(=O)C2=CC(c3ccc(OC)c(OC)c3)=NS(=O)(=O)N2C)cc1	-2	2	1	-9	3	·	·	·	·
Cc1cc(C)nc(N2CCN(C(=O)c3ccc(S(=O)(=O)N4CCCCCC4)cc3)CC2)n1	-4	1	1	-10	0	·	·	·	·
Cc1ccc(C)c(N2CCN(C(=O)CCc3nc(-c4ccccc4Br)no3)CC2)c1	·	·	·	67*	4	32*	46	6	4
CCOc1ccccc1N1CCN(C(=O)c2cc(S(=O)(=O)N(C)C)ccc2N2CCCC2)CC1	-3	-2	3	57*	19	20	47	9	9
O=C(CCc1ccccc1)NCCSCc1c(F)cccc1Cl	-1	-3	1	2	0	·	·	·	·
COc1ccc(C)cc1NC(=O)CCc1c(C)nn(-c2ccc(N3CCCCC3)nn2)c1C	-9	2	5	50*	8	31*	43	6	4
COc1ccc(N2CCN(C(=O)COC(=O)c3oc4ccc(OC)cc4c3C)CC2)cc1	-13	3	9	69*	14	42*	57*	11	9
Cc1ccc(CNC(=O)c2[nH]c(C(F)(F)F)nc2-c2ccccc2)cc1	·	·	·	10	1	·	·	·	·
